The source made the active and inactive calls. The calls are words filed in the database; no cut-off is given here.
What was measured:
HCT-116 = test: Cytotoxicity against human HCT-116 cells measured after 48 hrs by CellTiter 96 Aqueous One Solution Cell Proliferation Assay; format: functional, cell-based; settings: HCT-116, 48 h
MCF7 = test: Antiproliferative activity against human MCF7 cells assessed as cell growth inhibition measured after 48 hrs by sulforhodamine B assay; format: functional, cell-based; settings: MCF7, 48 h
Procedure, shortened: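 MCF-7 cells grown 24 h without drug, then 48 h with varying compound concentrations. Total cell protein measured by sulforhodamine B assay; IC50 for growth inhibition derived.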

[1] = Disruption of microtubule network in rat A10 cells incubated for 18 hrs by fluorescence microscopic analysis; format: cell-based
Procedure, shortened: (§1)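 A-10 cells on glass coverslips exposed to a range of compound concentrations for 18 h. Cells fixed, microtubules stained with β-tubulin antibody, nuclei with DAPI, then viewed by fluorescence microscopy. Microtubule loss estimated visually, EC50 taken from dose-response curves, two independent experiments.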

Tubulin (Homo sapiens) [2] = biological target: T1, Tubulin (Homo sapiens) (UniProt P68371+Q9H4B7+P0DPH7+P68366+Q13509+Q71U36+P04350+Q3ZCM7+P07437+P68363+Q9BQE3+Q6PEY2+Q13885+Q9BVA1+Q9BUF5); test: Inhibition of [3H]colchicine binding to tubulin (unknown origin) at 5 uM relative to control; format: protein-complex assay
Procedure, shortened: (§2)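 Tubulin at 1.0 μM (0.1 mg/mL), [3H]colchicine at 5.0 μM, compounds at 5 or 50 μM. Bound colchicine measured by DEAE-cellulose filter method; triplicate experiments.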

[3] = Cytotoxicity against human HPDE cells measured after 48 hrs by CellTiter 96 Aqueous One Solution Cell Proliferation Assay; format: toxicity, cell-based
Tubulin (Homo sapiens) [4] = biological target: T1, Tubulin (Homo sapiens); test: Inhibition of [3H]colchicine binding to tubulin (unknown origin) at 50 uM relative to control; format: protein-complex assay; procedure, shortened: as §2
[5] = Inhibition of bovine brain tubulin polymerization preincubated for 15 mins followed by GTP addition and measured after 20 mins; design: species or system Bos taurus
A10 [6] = test: Disruption of microtubule network in rat A10 cells at 15 uM incubated for 18 hrs by fluorescence microscopic analysis; format: cell-based; procedure, shortened: as §1
A10 [7] = test: Disruption of microtubule network in rat A10 cells at 20 uM incubated for 18 hrs by fluorescence microscopic analysis; format: cell-based; procedure, shortened: as §1
A10 [8] = test: Disruption of microtubule network in rat A10 cells at 2.5 uM incubated for 18 hrs by fluorescence microscopic analysis; format: cell-based
Procedure, shortened: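 Rat A-10 cells grown on glass coverslips, exposed 18 h to a range of compound concentrations (single-concentration image at 2.5 μM), then fixed. Microtubules stained by indirect immunofluorescence with β-tubulin antibody, nuclei with 4,6-diamidino-2-phenylindole. Interphase microtubule loss scored visually by fluorescence microscopy against vehicle control.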

MIA PaCa-2 = test: Cytotoxicity against human MIA PaCa-2 cells at 1.562 to 100 uM measured after 48 hrs by CellTiter 96 Aqueous One Solution Cell Proliferation Assay; format: functional, cell-based; settings: dose 1.562-100 µM

| SMILES | IC50 (HCT-116) [µM] | IC50 (MCF7) [µM] | EC50 [1] [µM] | inhibition (Tubulin (Homo sapiens) [2]) | IC50 at 48 h [3] [µM] | inhibition (Tubulin (Homo sapiens) [4]) | IC50 [5] [µM] | Activity (A10 [6]) | Activity (A10 [7]) | Activity (A10 [8]) | Activity (MIA PaCa-2) |
| --- | --- | --- | --- | --- | --- | --- | --- | --- | --- | --- | --- |
| COc1cc(/C=C\c2cnc(OC)c(B(O)O)c2)cc(OC)c1OC | < 5 | 0.39 | 9 | inactive | > 50 | inactive | 30 | Active |  |  |  |
| COc1ccc(/C=C\c2cc(OC)c(OC)c(OC)c2)cc1B(O)O |  |  | 0.058 |  | > 50 | 99% | 1.5 |  |  |  |  |
| COc1cc(C(=O)c2cnc(OC)c(B(O)O)c2)cc(OC)c1OC |  | > 2.5 | > 50 | inactive | > 50 | inactive | > 40 |  |  |  |  |
| COc1cc(/C=C\c2ccc(B(O)O)cc2)cc(OC)c1OC | < 5 | 0.48 | 4 | 6.4% | > 50 | 77% | 10 |  | Active |  |  |
| COc1ccc(C(=O)c2cc(OC)c(OC)c(OC)c2)cc1B(O)O |  | 0.3 | 5 | 21% | > 50 | 59% | 12 |  |  | Active | Active; Compound Showed Less Toxicity Than Hct-116 Cells |
| COc1cc(/C=C\c2cccc(B(O)O)c2)cc(OC)c1OC | < 5 | 0.85 | 9 | inactive | > 50 | inactive | 27 |  |  |  |  |
| COc1ccc(/C=C\c2cc(OC)c(OC)c(OC)c2)cc1O [COMBRETASTATIN A4] |  |  | < 0.025 |  | > 50 |  |  |  |  |  |  |
| COc1ccc(C(=O)c2cc(OC)c(OC)c(OC)c2)cc1O [PHENSTATIN] |  |  |  | 86% | > 50 | inactive | 1 |  |  |  |  |
| COc1cc(/C=C\c2ccccc2B(O)O)cc(OC)c1OC | < 5 | > 2.5 | 51 | inactive | > 50 | inactive | > 40 |  |  |  | Active; Compound Showed Less Toxicity Than Hct-116 Cells |
